In brackets after ≈: the same amount, converted by molar mass. Starred links: 1 amine or outer side, 2 acyl side, 3 side chain; linkers in the order of their positions; H or OH if unused. Non-standard residues stand in square brackets, D forms with d. Residues, ends and D or L forms follow the SMILES beside them. *: point of attachment. X1 = CCCCCC[C@@H](OC[C@@H](C)N[*:1])[C@@H](C)C(=O)[*:2]; X16 = CCCC[C@@H](C(=O)[*:2])N(CCCC)CCN[*:1]; Gly(cHept) = N[C@H](C(=O)O)C1CCCCCC1; aThr = C[C@H](O)[C@H](N)C(=O)O; NMeL = CN[C@@H](CC(C)C)C(=O)O; Chg = N[C@H](C(=O)O)C1CCCCC1; NMeNva = CCC[C@H](NC)C(=O)O; Dap = NC[C@H](N)C(=O)O; NH(CH2)3NH2 = NCCCN*; X15 = O=C(O)CCCNCCC*
Key:
Escherichia coli = test: Inhibition of LspA in Escherichia coli CFT073imp4213 harboring outer membrane-permeable mutant assessed as inhibition of bacterial growth
Outline: (§1)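 Read-out is the minimum inhibitory concentration, reported in µM.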

Escherichia coli CFT073 = test: Inhibition of LspA in wild type Escherichia coli CFT073 assessed as inhibition of bacterial growth; outline: as §1
[1] = Growth inhibition of Staphylococcus aureus USA300
[2] = Lipophilicity, logD of the compound at pH 7.4; settings: buffer

Structure (SMILES)	MIC (Escherichia coli) [µM]	MIC (Escherichia coli CFT073) [µM]	MIC [1] [µM]	logD ([2]; pH 7.4, logD)	logD ([2]; pH 7.4)
CCCCCCCCCC[C@H]1OC(=O)CNC(=O)[C@H]([C@H](C)O)NC(=O)[C@H](CO)NC(=O)[C@H]([C@@H](C)CC)NC(=O)[C@H](CC(C)C)N(C)C(=O)[C@@H]1C	0.016 (≈ 0.0114 µg/mL)	9.4 (≈ 6.69 µg/mL)	25 (≈ 17.8 µg/mL)	–	–
CCCCCC[C@H]1OC(=O)CNC(=O)[C@H]([C@H](C)O)NC(=O)[C@H](CN)NC(=O)[C@H](c2ccccc2)NC(=O)[C@H](CC(C)C)N(C)C(=O)[C@@H]1C	1.6 (≈ 1.08 µg/mL)	71 (≈ 47.9 µg/mL)	> 100	–	–
CC(C)C[C@H]1C(=O)N[C@@H](C2CCCCC2)C(=O)N[C@@H](CN)C(=O)N[C@@H]([C@H](C)O)C(=O)NCC(=O)O[C@H](CCCCCCC(C)(C)O)[C@@H](C)C(=O)N1C	0.55 (≈ 0.406 µg/mL)	15 (≈ 11.1 µg/mL)	> 100	2.2	–
CCCCCC[C@H]1OC(=O)CNC(=O)[C@H]([C@H](C)O)NC(=O)[C@H](CN)NC(=O)[C@H](C2CCCCC2)NC(=O)[C@H](CC(C)C)N(C)C(=O)[C@@H]1C	0.059 (≈ 0.0402 µg/mL)	3.1 (≈ 2.11 µg/mL)	> 100	–	–
CCCCCCCCCC[C@H]1OC(=O)CNC(=O)[C@H]([C@H](C)O)NC(=O)[C@H](C)NC(=O)[C@H]([C@@H](C)CC)NC(=O)[C@H](CC(C)C)N(C)C(=O)[C@@H]1C	25 (≈ 17.4 µg/mL)	100 (≈ 69.6 µg/mL)	25 (≈ 17.4 µg/mL)	–	–
CCCCCCCCCC[C@H]1OC(=O)CNC(=O)[C@H]([C@H](C)O)NC(=O)[C@H](CN)NC(=O)[C@H]([C@@H](C)CC)NC(=O)[C@H](CC(C)C)N(C)C(=O)[C@@H]1C	0.03 (≈ 0.0213 µg/mL)	2.2 (≈ 1.56 µg/mL)	13 (≈ 9.24 µg/mL)	–	–
CC[C@@H](C)[C@@H]1NC(=O)[C@H](CC(C)C)N(C)C(=O)[C@H](C)[C@@H](CCCCCC(F)(F)F)OC(=O)CNC(=O)[C@H]([C@H](C)O)NC(=O)[C@H](CN)NC1=O	0.39 (≈ 0.276 µg/mL)	25 (≈ 17.7 µg/mL)	> 100	2	–
CCCCCC[C@H]1OC[C@@H](C)NC(=O)[C@H](COc2ccc(CCN)cc2)NC(=O)[C@H](CN)NC(=O)[C@H](C2CCCCC2)NC(=O)[C@H](CCC)N(C)C(=O)[C@@H]1C	0.048 (≈ 0.0371 µg/mL)	1.6 (≈ 1.24 µg/mL)	25 (≈ 19.3 µg/mL)	2.4	–
CCCCCC[C@H]1OC[C@@H](C)NC(=O)[C@H](COc2ccc(CN)cc2)NC(=O)[C@H](CN)NC(=O)[C@H](C2CCCCC2)NC(=O)[C@H](CCC)N(C)C(=O)[C@@H]1C	0.39 (≈ 0.296 µg/mL)	6.3 (≈ 4.78 µg/mL)	100 (≈ 75.8 µg/mL)	2.5	–
CCCCCCCCCC[C@H]1OC(=O)CNC(=O)[C@H]([C@H](C)O)NC(=O)[C@H](Cc2c[nH]cn2)NC(=O)[C@H]([C@@H](C)CC)NC(=O)[C@H](CC(C)C)N(C)C(=O)[C@@H]1C	6.3 (≈ 4.8 µg/mL)	100 (≈ 76.2 µg/mL)	25 (≈ 19.1 µg/mL)	–	–
CCCCCCCCCC[C@H]1OC(=O)CNC(=O)[C@H]([C@H](C)O)NC(=O)[C@H](CN)NC(=O)[C@H]([C@H](C)CC)NC(=O)[C@H](CC(C)C)N(C)C(=O)[C@@H]1C	0.011 (≈ 0.00782 µg/mL)	2.1 (≈ 1.49 µg/mL)	15 (≈ 10.7 µg/mL)	4.6	–
CCC[C@H]1C(=O)N[C@@H](C2CCCCCC2)C(=O)N[C@@H](CN)C(=O)N[C@@H]([C@H](C)O)C(=O)NCC(=O)O[C@H](CC2CC3(CCC3)C2)[C@@H](C)C(=O)N1C	0.009 (≈ 0.00634 µg/mL)	0.78 (≈ 0.55 µg/mL)	50 (≈ 35.2 µg/mL)	2.9	–
CCCCCC[C@H]1OC[C@@H](C)NC(=O)[C@H](CC(=O)NCCCN)NC(=O)[C@H](CN)NC(=O)[C@H](C2CCCCCC2)NC(=O)[C@H](CCC)N(C)C(=O)[C@@H]1C (cyclo(D(NH(CH2)3NH2)[X1][NMeNva][Gly(cHept)][Dap]))	0.39 (≈ 0.293 µg/mL)	18 (≈ 13.5 µg/mL)	100 (≈ 75.1 µg/mL)	1.3	–
CCCC[C@H]1C(=O)N(C)[C@@H](CC(C)C)C(=O)N[C@@H](C2CCCCC2)C(=O)N[C@@H](CN)C(=O)N[C@@H]([C@H](C)O)C(=O)NCCN1CCCC (cyclo([Chg][Dap][aThr][X16][NMeL]))	0.1 (≈ 0.0666 µg/mL)	6.3 (≈ 4.2 µg/mL)	100 (≈ 66.6 µg/mL)	–	–
CCCCCC[C@H]1OC[C@@H](C)NC(=O)[C@H](COCCCNCCCC(=O)O)NC(=O)[C@H](CN)NC(=O)[C@H](C2CCCCCC2)NC(=O)[C@H](CCC)N(C)C(=O)[C@@H]1C (cyclo([Dap]S(X15)[X1][NMeNva][Gly(cHept)]))	0.78 (≈ 0.632 µg/mL)	100 (≈ 81 µg/mL)	> 100	–	–
CCC[C@H]1C(=O)N[C@@H](C2CCCCCC2)C(=O)N[C@@H](CN)C(=O)N[C@@H]([C@H](C)O)C(=O)NCC(=O)O[C@H](CC2CC3CCC2C3)[C@@H](C)C(=O)N1C (stereo in doubt; 26) [listing 1 of 2 here]	–	–	100 (≈ 70.5 µg/mL)	2.8	–
CCC[C@H]1C(=O)N[C@@H](C2CCCCCC2)C(=O)N[C@@H](CN)C(=O)N[C@@H]([C@H](C)O)C(=O)NCC(=O)O[C@H](CC2CC3CCC2C3)[C@@H](C)C(=O)N1C (stereo in doubt; 26) [listing 2 of 2 here]	0.041 (≈ 0.0289 µg/mL)	0.97 (≈ 0.684 µg/mL)	–	–	–
CCC[C@H]1C(=O)N[C@@H](C2CCCCCC2)C(=O)N[C@@H](CN)C(=O)N[C@@H]([C@H](C)O)C(=O)NCC(=O)O[C@H](CC2CC3CCC2C3)[C@@H](C)C(=O)N1C (stereo in doubt; 27) [listing 1 of 2 here]	–	–	–	–	2.9
CCC[C@H]1C(=O)N[C@@H](C2CCCCCC2)C(=O)N[C@@H](CN)C(=O)N[C@@H]([C@H](C)O)C(=O)NCC(=O)O[C@H](CC2CC3CCC2C3)[C@@H](C)C(=O)N1C (stereo in doubt; 27) [listing 2 of 2 here]	0.009 (≈ 0.00634 µg/mL)	0.78 (≈ 0.55 µg/mL)	–	–	–

Source: ChEMBL document CHEMBL4665734, “Optimization of globomycin analogs as novel gram-negative antibiotics” (Bioorg Med Chem Lett, 2020)
